# CHOP inhibitor: CHOP inhibition in unfolded protein response; 3.8% of 220,000 active; CHO-K1 CHOP-promoter luciferase, tunicamycin-induced, 15-18 h; AID 2732; inhibition, % at 10 µM;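 active means compounds that reduced the stress-induced luciferase reporter signal by more than about 70% of percent inhibition, limit read from the data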
# Bfl-1 A1 inh: inhibitors of the anti-apoptotic protein A1, read as caspase activation | caspase activation, % (concentration not given with the values) | MEF A1-2A-BIM cells, Caspase-Glo 3/7 luminescence, 3 h; percent of clofoctol response, vehicle zero | 0.066% of 330,000 active;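 active means over half of replicate activation scores above 10%, or exactly half above 10 with the replicate mean above 10; inconclusive means replicate mean below 10 yet half the replicates above 10; inactive means over half of replicates below 10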
# CHOP UPR activ: activators of apoptotic arm of unfolded protein response (CHOP); 0.34% of 330,000 active; activation, % at 10 µM; CHO-CHOP luciferase reporter, UPR activation, luminescence; percent of tunicamycin response over DMSO baseline; AID 449763;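 active means at 10 µM dose, activation of 40% or more, normalized to positive control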
#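 assay system = CHO CHOP reporter cells | amount = 500 CHO-CHOP cells per well | buffer or medium = F12 with 10% FBS | incubation = 16-18 h cell attachment, then 6 h compound exposure, 37 °C | detection = luminescence read with Steady-Glo | read-out = percent activation relative to tunicamycin control | controls = tunicamycin high control, DMSO low control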
# XBP1 UPR activ: activators of adaptive arm of unfolded protein response (XBP1) | CHO-XBP1 luciferase reporter, IRE1-XBP1 UPR activation, luminescence; percent of tunicamycin response, DMSO as zero | activation, % at 20 µM | 0.33% of 330,000 active | AID 463104;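 active means versus positive control, 20 µM dose yields 30% or more activation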
#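 Material: IRE1-XBP1 luciferase reporter CHO line / Quantity: one thousand reporter cells per well / Buffer or medium: F12 with 10% serum / Compound: 20 µM single concentration, DMSO 1% / Times: 6 h treatment, 37 °C / Detection: Steady-Glo luciferase glow luminescence, 10 min after reagent addition / Benchmarks: tunicamycin high, DMSO low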
# Hits are given with their value; – = inactive; ? = inconclusive; · = not tested or not shown. The entries come from a sample that favours hits as a whole.
SMILES,CHOP inhibitor,Bfl-1 A1 inh,CHOP UPR activ,XBP1 UPR activ
Fc1ccc(-c2nnc3ccc(N4CCCC4)nn23)cc1,–,–,–,–
COc1ccc(S(=O)(=O)NCCN2CCOCC2)c(C)c1C,·,–,–,–
CN(CC(=O)NC1CCN(Cc2ccccc2)CC1)S(=O)(=O)c1ccc(Br)s1,·,–,–,–
CC(NC(=O)CNC(=O)c1cccs1)c1cccc(C(F)(F)F)c1 (stereo not drawn),·,–,–,–
Cc1nn(S(=O)(=O)c2ccc(Cl)cc2)c(C)c1Sc1ccc([N+](=O)[O-])cc1,85,–,·,·
CC(Oc1ccccc1F)C(=O)NCCN1CCCCC1 (stereo not drawn),74,–,–,–
O=[N+]([O-])c1ccccc1N/N=C\c1ccccc1Cl,–,–,–,–
COc1ccccc1CCNC(=O)C(=O)NCC1OCCN1S(=O)(=O)c1ccc(OC)c(OC)c1 (stereo not drawn),·,–,–,–
FC(F)(F)Oc1ccc(Nc2nc3ccccc3o2)cc1,91,–,–,–
CN1CCN(C2CCN(Cc3ccc(O)c4ncccc34)CC2)CC1,·,–,–,–
CN1CCN(c2nc(-c3ccccn3)nc3ccccc23)CC1,–,–,–,–
CS(=O)(=O)c1ccccc1-c1nc(-c2cc(C(F)(F)F)cc(C(F)(F)F)c2)no1,–,–,–,–
O=C(NCc1cccs1)Nc1cccc(Cl)c1,·,–,–,–
CNC(=O)CSc1nnnn1-c1cc(C)ccc1C,–,–,–,–
CN(C)c1ccc(-c2nn3c(C4CCCCC4)nnc3s2)cc1,93,–,–,–
COc1ccc(OC)c(C2c3[nH]c4ccccc4c3C[C@H]3C(=O)N(CCCOC(C)C)CC(=O)N23)c1 (stereo partly drawn),·,–,–,–
CCC(SC1=NCCS1)C(=O)Nc1nnc(-c2ccccc2OC)s1 (stereo not drawn),86.2,–,–,–
C/C(CC1CC(C)OC1=O)=N\NC(N)=S (stereo not drawn),–,–,–,–
C=CCn1c(SCc2ccc(Cl)cc2)nc2cc(C(=O)N3CCC(C(N)=O)CC3)ccc2c1=O,83,–,–,–
CCCC(=O)NCCc1c2n(c3ccc(OC)cc13)Cc1ccccc1-2,–,·,·,·
CC1CC(C)CN(S(=O)(=O)c2ccc(C(=O)Nc3sccc3C(N)=O)cc2)C1 (stereo not drawn),87,–,–,–
Cc1ccc(NS(=O)(=O)c2ccc(C(=O)N3CCCC(C(F)(F)F)C3)cc2)cc1 (stereo not drawn),·,–,–,–
Cc1cc(Br)ccc1OCC(=O)NC1CCCC1,·,–,–,–
CN(C)CCCN(C(=O)c1ccc2c(c1)CCCC2)c1nc2ccc(Cl)cc2s1,90,–,–,–
C=CCNC(=S)NNC(=O)c1ccc(=O)n(Cc2ccc(Cl)cc2Cl)c1,–,–,–,–
SMILES,CHOP inhibitor,Bfl-1 A1 inh,CHOP UPR activ,XBP1 UPR activ
CC12CCC(C/C1=N\N=C1\NC(=O)/C(=C\c3ccc(Cl)cc3)S1)C2(C)C (stereo not drawn),93,–,–,–
CCc1ccc(N2C(=O)c3sc4nnc(-c5ccccc5)c(=O)n4c3C2=O)cc1,71,–,–,–
Cc1ccccc1OCc1nc2ccccc2c(=O)n1/N=C/c1cn[nH]c1-c1ccc(Br)cc1,–,–,–,–
Cn1nc(C(=O)NNC(=O)c2ccc(Cl)c(S(N)(=O)=O)c2)c2ccccc2c1=O,·,–,–,–
CC(C)(C)NC(=O)NC(=O)COc1ccc(Br)cc1Br,83,–,–,–
CC1COc2ccccc2N1S(=O)(=O)c1cc(Cl)ccc1Cl (stereo not drawn),·,–,–,–
Cc1ccc(C)c(NC(=O)c2ccc3ccccc3n2)c1,80,–,–,–
O=C(/C=C/c1ccccc1)/C=C/c1ccccc1,98,–,–,–
Cc1cc(Oc2ccc(C#N)cc2)nc(NCc2ccccc2)n1,77,–,–,–
CC/C(=N\NC(=O)c1ccc(N2CCCC2=O)cc1)c1ccccc1,·,–,–,–
CC(C)CC(=O)OCC(=O)Nc1ccccc1Sc1ccccc1,84,–,–,–
O=C(NNC(=O)c1cc(-c2ccc(Cl)c(Cl)c2)nc2ccccc12)Nc1ccccc1,89,–,–,–
COc1ccccc1C(=O)Nc1ccnn1C1CCN(CCCc2ccccc2)CC1,·,–,–,–
Cc1cc(Br)ccc1NC(=O)CN1C(=O)C2C3CC(c4ccccc4)C(C3)C2C1=O (stereo not drawn),85,–,–,–
COc1nnc(-c2ccc(N3CCOCC3)c(NC(=O)c3ccccc3)c2)c2ccccc12,86,–,–,–
Cc1ccc(OCCn2c(C)c(/C=N/n3cnnc3)c3ccccc32)cc1,81,–,–,–
CC(/C=N/NC(=O)c1cc(C(C)(C)C)[nH]n1)=C\c1ccccc1,76,–,–,–
Cc1ccc(NC(=O)c2cc(-c3ccco3)on2)cc1C,–,–,–,–
CCCCCn1c(SCCCC)nc2c1c(=O)[nH]c(=O)n2C,–,–,–,–
COc1cc2c(cc1OC)C(c1cccc(Br)c1)CC(=O)N2 (stereo not drawn),·,–,–,–
CCOC(=O)N=Nc1c(O)n(Cc2ccccc2)c2ccccc12,80,–,–,–
O=C(Nc1ccc(Oc2cccc(C(F)(F)F)c2)nc1)c1ccco1,–,–,–,–
O=C(Nc1ccc(Cl)c(S(=O)(=O)N2CCOCC2)c1)c1ccc(Cl)nc1,·,·,–,–
Cn1ccnc1Sc1cc(NCCCO)c([N+](=O)[O-])c2nonc12,96,–,–,–
CCSc1nnc(NC(=O)CN2C(=O)N(C)C3(CCCCC3)C2=O)s1,·,·,–,–
SMILES,CHOP inhibitor,Bfl-1 A1 inh,CHOP UPR activ,XBP1 UPR activ
O=C1CC(c2cccc(Br)c2)c2cc3c(cc2N1)CCC3 (stereo not drawn),108,–,–,–
Cc1cc(C(=O)N2CCc3ccccc3C2)on1,·,–,–,–
CC(C)=CC1C(C(=O)Nc2ccc(Br)cn2)C1(C)C (stereo not drawn),76,–,–,–
COc1ccc2ccccc2c1C(O)c1nccn1C (stereo not drawn),84,–,–,–
CC(C)Oc1cccc(C(=O)Nc2ccccc2N2CCOCC2)c1,74,–,–,–
O=C(CSc1nc(N2CCCCC2)nc(N2CCCCC2)n1)Nc1nccs1,77,–,–,–
CCOc1ccc(C(=O)NC(=S)NC2CCCC2)cc1[N+](=O)[O-],71,–,–,–
O=c1cc(-c2ccccc2)nc2c(-c3ccccc3)c(C(F)(F)F)[nH]n12,–,–,–,–
C=C(C)COc1ccc(-c2[nH]ncc2-c2ccc(Br)cc2)c(O)c1,106,–,–,–
CC(C)c1ccc2c(c1)CCC1C(C)(CN)CCCC21C (stereo not drawn),102,–,·,·
CCN1/C(=C/c2ccc3cc(C)ccc3[n+]2CC)Sc2cc(C)ccc21,82,·,·,·

# High-throughput results deposited in PubChem by several laboratories.
